Experimental data from ChEMBL document CHEMBL4428038, “Overcoming chloroquine resistance in malaria: Design, synthesis and structure-activity relationships of novel chemoreversal agents” (Eur J Med Chem, 2016).
≈ marks a conversion by molar mass, not a printed value. Calls of active or inactive are those of the source. The calls are words filed in the database; no cut-off is given here.

What was measured:
[1] = tested on: T1, Chloroquine resistance transporter (Plasmodium falciparum), Q9N623 [K76T]; assay: Inhibition of CRT K76T mutant in chloroquine/artemisinin-resistant Plasmodium falciparum ARS233 assessed as reversal of chloroquine resistance by measuring reduction in chloroquine IC50 at 500 nM relative to chloroquine alone
T1 sequence (whole entry): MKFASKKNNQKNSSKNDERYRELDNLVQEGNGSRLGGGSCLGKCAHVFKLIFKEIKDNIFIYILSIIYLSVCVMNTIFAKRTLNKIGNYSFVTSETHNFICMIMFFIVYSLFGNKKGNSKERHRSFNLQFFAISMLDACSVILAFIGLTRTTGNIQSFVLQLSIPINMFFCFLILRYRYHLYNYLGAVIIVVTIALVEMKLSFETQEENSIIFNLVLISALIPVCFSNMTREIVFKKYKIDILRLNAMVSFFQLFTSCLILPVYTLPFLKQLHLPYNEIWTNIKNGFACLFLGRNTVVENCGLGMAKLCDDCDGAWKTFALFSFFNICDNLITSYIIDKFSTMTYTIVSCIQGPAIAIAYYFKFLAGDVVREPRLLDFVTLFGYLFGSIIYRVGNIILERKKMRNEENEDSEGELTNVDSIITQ

Plasmodium falciparum K1 [2] = assay: Inhibition of CRT CVIET haplotype mutant in chloroquine-resistant Plasmodium falciparum K1 isolate MRA-159 assessed as reversal of chloroquine resistance by measuring reduction in chloroquine IC50 at 500 nM relative to chloroquine alone
[3] = Inhibition of CRT CVIET haplotype mutant in chloroquine-resistant Plasmodium falciparum K1 isolate MRA-159 assessed as reversal of chloroquine resistance by measuring reduction in chloroquine IC50 relative to chloroquine alone
Outline: (§1)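 Chloroquine IC50 was determined in the presence of a fixed 500 nM chemoreversal agent, against chloroquine alone. The RMI is the ratio of chloroquine IC50 with agent to chloroquine IC50 alone. Mean of n = 3; two-tailed t test versus chloroquine without agent.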

[4] = Aqueous kinetic solubility of compound in pH 7.4 solution incubated for 24 hrs; format: physicochemical; conditions: aqueous solution pH 7.4, pH 7.4; read-out: Kinetic_solubility
Plasmodium falciparum [5] = assay: Potentiation of chloroquine-induced antimalarial activity against chloroquine-sensitive Plasmodium falciparum HB3 isolate MRA-155 assessed as reduction in chloroquine IC50 at 500 nM relative to chloroquine alone; format: functional
[6] = tested on: T1, Chloroquine resistance transporter (Plasmodium falciparum), Q9N623 [K76T]; assay: Inhibition of CRT K76T mutant in chloroquine-resistant Plasmodium falciparum NHP4559 assessed as reversal of chloroquine resistance by measuring reduction in chloroquine IC50 at 500 nM relative to chloroquine alone
[7] = tested on: T1, Chloroquine resistance transporter (Plasmodium falciparum), Q9N623 [K76T]; assay: Inhibition of CRT K76T mutant in chloroquine/artemisinin-resistant Plasmodium falciparum ARS272 assessed as reversal of chloroquine resistance by measuring reduction in chloroquine IC50 at 500 nM relative to chloroquine alone
Plasmodium falciparum [8] = assay: Intrinsic antimalarial activity against chloroquine/artemisinin-resistant Plasmodium falciparum ARS272 harboring CRT K76T mutant assessed as reduction in parasite viability at 500 nM; format: functional, organism-based
Plasmodium falciparum [9] = assay: Intrinsic antimalarial activity against chloroquine-sensitive Plasmodium falciparum HB3 isolate MRA-155 assessed as reduction in parasite viability at 500 nM; format: functional, organism-based
Plasmodium falciparum [10] = assay: Intrinsic antimalarial activity against chloroquine-resistant Plasmodium falciparum NHP4559 harboring CRT K76T mutant assessed as reduction in parasite viability at 500 nM; format: functional, organism-based
[11] = tested on: Plasmodium falciparum 7G8; assay: Inhibition of CRT SVMNT haplotype mutant in intermediate chloroquine-resistant Plasmodium falciparum 7G8 isolate MRA-154 t assessed as reversal of chloroquine resistance by measuring reduction in chloroquine IC50 at 500 nM relative to chloroquine alone
Plasmodium falciparum [12] = assay: Intrinsic antimalarial activity against chloroquine-resistant Plasmodium falciparum Dd2 isolate MRA-156 harboring CRT K76T mutant assessed as reduction in parasite viability at 500 nM; format: functional, organism-based
Plasmodium falciparum [13] = assay: Intrinsic antimalarial activity against intermediate chloroquine-resistant Plasmodium falciparum 7G8 isolate MRA-154 harboring CRT SVMNT haplotype mutant assessed as reduction in parasite viability at 500 nM; format: functional, organism-based
[14] = tested on: T1, Chloroquine resistance transporter (Plasmodium falciparum), Q9N623 [K76T]; assay: Inhibition of CRT K76T mutant in chloroquine/artemisinin-resistant Plasmodium falciparum NHP4773 assessed as reversal of chloroquine resistance by measuring reduction in chloroquine IC50 at 500 nM relative to chloroquine alone
Plasmodium falciparum [15] = assay: Intrinsic antimalarial activity against chloroquine/artemisinin-resistant Plasmodium falciparum NHP4773 harboring CRT K76T mutant assessed as reduction in parasite viability at 500 nM; format: functional, organism-based
Plasmodium falciparum [16] = assay: Intrinsic antimalarial activity against chloroquine/artemisinin-resistant Plasmodium falciparum ARS233 harboring CRT K76T mutant assessed as reduction in parasite viability at 500 nM; format: functional, organism-based
[17] = Resistance index, ratio of chloroquine IC50 for intermediate chloroquine-resistant Plasmodium falciparum 7G8 isolate MRA-154 CRT SVMNT haplotype mutant to chloroquine IC50 for chloroquine-sensitive Plasmodium falciparum 3D7 isolate MRA-102 at 500 nM
Outline: (§2)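 Chloroquine IC50 was measured with the chemoreversal agent fixed at 500 nM in K1 or 7G8 and in sensitive 3D7 (means, n = 3). The resistance ratio is the chloroquine IC50 in K1 or 7G8 divided by the chloroquine IC50 in 3D7.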

Plasmodium falciparum [18] = assay: Intrinsic antimalarial activity against chloroquine-resistant Plasmodium falciparum K1 isolate MRA-159 harboring CRT CVIET haplotype mutant assessed as reduction in parasite viability at 500 nM; format: functional, organism-based
[19] = Resistance index, ratio of chloroquine IC50 for chloroquine-resistant Plasmodium falciparum K1 isolate MRA-159 CRT CVIET haplotype mutant to chloroquine IC50 for chloroquine-sensitive Plasmodium falciparum 3D7 isolate MRA-102 at 500 nM; outline: as §2
[20] = tested on: T1, Chloroquine resistance transporter (Plasmodium falciparum), Q9N623 [K76T]; assay: Inhibition of CRT K76T mutant in chloroquine-resistant Plasmodium falciparum Dd2 isolate MRA-156 assessed as reversal of chloroquine resistance by measuring reduction in chloroquine IC50 at 500 nM relative to chloroquine alone
Plasmodium falciparum K1 [21] = assay: Inhibition of CRT CVIET haplotype mutant in Plasmodium falciparum K1 isolate MRA-159 infected in erythrocytes assessed as chloroquine-coumarin probe accumulation at 10 uM after 10 hrs by Hoechst 33342 staining based flow cytometry (reference value: 35.57 +/- 3.84%); format: cell-based; parameters: scale not given: the % may be the effect or the level left
Outline: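 Infected erythrocyte cultures at 2.5% hematocrit and 7–12% parasitemia, synchronized to late-ring/early-trophozoite stage, were incubated with chloroquine-coumarin probe plus test agent for 10 h at 37 C. Cells were then washed, resuspended in PBS and read by flow cytometry (405 nm excitation, 450/50 filter). Hoechst-stained duplicate wells set parasitemia. Uptake = % infected erythrocytes fluorescent. Controls: PBS (negative), desipramine and parent compound (positive). ≥3 independent experiments; mean ± SEM.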

Plasmodium falciparum [22] = assay: Potentiation of chloroquine-induced antimalarial activity against chloroquine-sensitive Plasmodium falciparum 3D7 isolate MRA-102 assessed as reduction in chloroquine IC50 at 500 nM relative to chloroquine alone; format: functional
Plasmodium falciparum [23] = assay: Intrinsic antimalarial activity against chloroquine-sensitive Plasmodium falciparum 3D7 isolate MRA-102 assessed as reduction in parasite viability at 500 nM; format: functional, organism-based
[24] = Inhibition of CRT CVIET haplotype mutant in Plasmodium falciparum K1 isolate MRA-159 infected in erythrocytes assessed as reversal of chloroquine resistance by measuring reduction in chloroquine IC50 by Hoechst 33342 staining based flow cytometry; format: cell-based; outline: as §1

Structure (SMILES) | Ratio IC50 [1] | Ratio IC50 (Plasmodium falciparum K1 [2]) | Ratio IC50 (Plasmodium falciparum [5]) | Ratio IC50 [6] | Ratio IC50 [7] | Activity (Plasmodium falciparum [8]) | Activity (Plasmodium falciparum [9]) | Activity (Plasmodium falciparum [10]) | Ratio IC50 [11] | Activity (Plasmodium falciparum [12]) | Activity (Plasmodium falciparum [13]) | Ratio IC50 [14] | Activity (Plasmodium falciparum [15]) | Activity (Plasmodium falciparum [16]) | Ratio IC50 [17] | Activity (Plasmodium falciparum [18]) | Ratio IC50 [19] | Ratio IC50 [20] | Activity (Plasmodium falciparum K1 [21]) [%] | Ratio IC50 (Plasmodium falciparum [22]) | other results
c1ccc2c(c1)CC(N1CCNCC1)c1ccccc1S2 (centres undefined) | 0.64 | 0.55 | 1 | 0.68 | 0.68 | inactive | inactive | inactive | 0.76 | inactive | inactive | 0.69 | inactive | inactive | 3.8 | inactive | 9.3 | 0.81 | 69.8 | 1.21 | EC50 [3]: 343 nM; solubility kinetic at 24 h [4]: 87.1 µg/mL (≈ 294 µM); Activity (Plasmodium falciparum [23]): inactive
NCC(c1ccccc1)c1ccccc1 | 0.53 | 0.45 | 1.1 | 0.52 | 0.37 | inactive | inactive | inactive | 0.69 | inactive | inactive | 0.54 | inactive | inactive | 3.8 | inactive | 8.4 | 0.59 | 56.4 | 1.11 | EC50 [3]: 200 nM; Activity (Plasmodium falciparum [23]): inactive
N[C@@H]1C2CCN(CC2)[C@@H]1C(c1ccccc1)c1ccccc1 (relative stereo) | 0.97 | 0.93 | 0.99 | 0.98 | 0.99 | inactive | inactive | inactive | 0.93 | inactive | inactive | 1.04 | inactive | inactive | 5.2 | inactive | 17.4 | 0.94 | 52.5 | 1.1 | Activity (Plasmodium falciparum [23]): inactive
NCC(CCN1CCC(O)CC1)(c1ccccc1)c1ccccc1 | 0.9 | 0.74 | 0.99 | 0.95 | 0.93 | inactive | inactive | inactive | 0.98 | inactive | inactive | 0.94 | inactive | inactive | 5.3 | inactive | 13.4 | 0.91 | 64.8 | 1.13 | Activity (Plasmodium falciparum [23]): inactive
N#CC(CCN1CCCCC1)(c1ccccc1)c1ccccc1 | 0.7 | 0.71 | 0.98 | 0.66 | 0.7 | inactive | inactive | inactive | 1 | inactive | inactive | 0.74 | inactive | inactive | 5.1 | inactive | 12.2 | 0.76 | 67 | 1.2 | EC50 [3]: 295 nM; Activity (Plasmodium falciparum [23]): inactive
CN1CCN(C2Cc3ccccc3Sc3ccc(Cl)cc32)CC1 (centres undefined) [CLOROTEPINE] | 0.87 | 0.94 | 1.04 | 1.09 | 1.05 | inactive | inactive | inactive | 1.12 | inactive | inactive | 0.87 | inactive | inactive | 6.4 | inactive | 18.1 | 0.98 | 82.8 | 1.07 | EC50 [24]: 1270 nM; solubility kinetic at 24 h [4]: 34.9 µg/mL (≈ 101 µM); Activity (Plasmodium falciparum [23]): inactive
Clc1ccc2c(c1)C(N1CCNCC1)Cc1ccccc1S2 (centres undefined) | 0.71 | 0.69 | 0.93 | 0.73 | 0.76 | inactive | inactive | inactive | 0.88 | inactive | inactive | 0.73 | inactive | inactive | 4.8 | inactive | 12.4 | 0.83 | 79.6 | 1.14 | solubility kinetic at 24 h [4]: 38.1 µg/mL (≈ 115 µM); Activity (Plasmodium falciparum [23]): inactive
